Measured values: ChEMBL document CHEMBL1151848, “Aryl nucleoside H-phosphonates. Part 16: synthesis and anti-HIV-1 activity of di-aryl nucleoside phosphotriesters” (Bioorg Med Chem, 2009)

Tests used:
[1] = Cytotoxicity against human MT4 cells after 96 hrs by MTT assay; type: cell-based
Summary of the method: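 Exponentially growing mock-infected MT-4 cells were seeded at 1 × 10⁵ cells/ml in RPMI-1640 with 10% FCS, penicillin G and streptomycin. They were incubated with serial compound dilutions at 37 °C in humidified 5% CO₂, and viability was read by MTT after 96 h. CC50 is the concentration reducing viability by 50%, as the mean of three independent determinations.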

[2] = system: Human immunodeficiency virus 1; test: Antiviral activity against HIV1 3B infected in human MT4 cells assessed as protection from virus-induced cytopathogenicity after 4 days by MTT assay; type: functional, organism-based; conditions: Human immunodeficiency virus 1, 3B, MT4, 96 h
Summary of the method: (§1)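 MT-4 cells, acutely infected at m.o.i. 0.01, were used to read inhibition of HIV-1-induced cytopathogenicity. Compounds were made as 100 mM DMSO stocks and diluted in culture medium. Viability was read by MTT. EC50 is the concentration giving 50% protection, as the mean (+SD) of three independent determinations.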

[3] = Selectivity index, ratio of CC50 for human MT4 cells to EC50 for HIV1 3B; type: toxicity, cell-based; conditions: read-out: Ratio CC50/EC50
[4] = Chemical stability assessed as chemical hydrolysis half life in RPMI-1640 culture medium by HPLC analysis; type: physicochemical
Summary of the method: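 Chemical hydrolysis of the compounds was followed in RPMI-1640 medium alone.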

[5] = system: Human immunodeficiency virus 1; test: Antiviral activity against non-nucleoside reverse transcriptase inhibitor-resistant HIV1 bearing reverse transcriptase N119 (Y181C) mutation infected in human MT4 cells assessed as protection from virus-induced cytopathogenicity after 4 days by MTT assay; type: functional, organism-based; conditions: Human immunodeficiency virus 1, MT4, 96 h; summary of the method: as §1
[6] = system: Human immunodeficiency virus 1; test: Antiviral activity against non-nucleoside reverse transcriptase inhibitor-resistant HIV1 bearing reverse transcriptase A17 (K103N, Y181C) mutation infected in human MT4 cells assessed as protection from virus-induced cytopathogenicity after 4 days by MTT assay; type: functional, organism-based; conditions: Human immunodeficiency virus 1, MT4, 96 h; summary of the method: as §1
[7] = system: Human immunodeficiency virus 1; test: Antiviral activity against efavirenz-resistant HIV1 infected in human MT4 cells assessed as protection from virus-induced cytopathogenicity after 4 days by MTT assay; type: functional, organism-based; conditions: Human immunodeficiency virus 1, MT4, 96 h; summary of the method: as §1
[8] = system: Human immunodeficiency virus 1; test: Antiviral activity against azidothymidine-resistant HIV1 infected in human MT4 cells assessed as protection from virus-induced cytopathogenicity after 4 days by MTT assay; type: functional, organism-based; conditions: Human immunodeficiency virus 1, MT4, 96 h; summary of the method: as §1
[9] = system: Human immunodeficiency virus 1; test: Antiviral activity against MDR1-resistant HIV1 infected in human MT4 cells assessed as protection from virus-induced cytopathogenicity after 4 days by MTT assay; type: functional, organism-based; conditions: Human immunodeficiency virus 1, MT4, 96 h; summary of the method: as §1

SMILES	CC50 at 96 h [1] [µM]	EC50 [2] [µM]	selectivity ratio [3]	half-life [4] [h]	EC50 [5] [µM]	EC50 [6] [µM]	EC50 [7] [µM]	EC50 [8] [µM]	EC50 [9] [µM]
O=c1ccn([C@H]2CC[C@@H](CO)O2)c(=O)[nH]1	> 100	> 100	–	–	–	–	–	–	–
Nc1ncnc2c1ncn2[C@H]1CC[C@@H](CO)O1	> 100	5.2	> 19	–	–	–	–	–	–
Cc1cn([C@H]2C[C@H](N=[N+]=[N-])[C@@H](COP(=O)(Oc3ccccc3)Oc3cncc(Cl)c3)O2)c(=O)[nH]c1=O (stereo not given in full)	100	0.04	2500	25.1	0.05	0.01	0.01	1.5	0.6
Cc1cn([C@H]2C[C@H](N=[N+]=[N-])[C@@H](COP(=O)(Oc3ccc(Br)cc3)Oc3cccnc3)O2)c(=O)[nH]c1=O (stereo not given in full)	94	0.03	3130	44.3	0.05	0.01	0.02	1.8	0.5
Cc1cn([C@H]2C[C@H](N=[N+]=[N-])[C@@H](COP(=O)(Oc3ccncc3)Oc3cccnc3)O2)c(=O)[nH]c1=O (stereo not given in full)	> 100	0.02	> 5000	8.55	0.01	0.007	0.01	2.3	1.2
Cc1ccc(OP(=O)(OC[C@H]2O[C@@H](n3cc(C)c(=O)[nH]c3=O)C[C@@H]2N=[N+]=[N-])Oc2ccc(C)nc2)cn1	> 100	0.04	> 2500	21.4	0.05	0.01	0.03	0.8	0.4
Cc1cn([C@H]2C[C@H](N=[N+]=[N-])[C@@H](COP(=O)(Oc3ccccc3)Oc3cccnc3Cl)O2)c(=O)[nH]c1=O (stereo not given in full)	≥ 100	0.03	> 3330	16.1	0.02	0.01	0.01	1.2	0.4
Cc1cn([C@H]2C[C@H](N=[N+]=[N-])[C@@H](COP(=O)(Oc3ccc(C#N)cc3)Oc3cccnc3)O2)c(=O)[nH]c1=O (stereo not given in full)	58	0.02	2900	2.88	0.02	0.009	0.03	0.8	0.3
Cc1ncccc1OP(=O)(OC[C@H]1O[C@@H](n2cc(C)c(=O)[nH]c2=O)C[C@@H]1N=[N+]=[N-])Oc1cccnc1C	> 100	0.02	> 5000	17.2	0.03	0.01	0.02	0.8	0.2
Cc1ncccc1OP(=O)(OC[C@H]1O[C@@H](n2cc(C)c(=O)[nH]c2=O)C[C@@H]1N=[N+]=[N-])Oc1ccccc1 (stereo not given in full)	> 100	0.1	> 1000	82.5	0.08	0.06	0.09	4.7	1.6
Cc1cn([C@H]2C[C@H](N=[N+]=[N-])[C@@H](COP(=O)(Oc3cccnc3)Oc3ccc(Cl)cc3Cl)O2)c(=O)[nH]c1=O (stereo not given in full)	> 100	0.01	> 10000	6.6	0.01	0.008	0.01	0.4	0.1
Cc1cn([C@H]2C[C@H](N=[N+]=[N-])[C@@H](COP(=O)(Oc3cccnc3)Oc3cccnc3)O2)c(=O)[nH]c1=O	> 100	0.01	> 10000	4.92	0.01	0.003	0.01	0.7	0.1
O=c1ccn([C@H]2CC[C@@H](COP(=O)(Oc3ccncc3)Oc3cccnc3)O2)c(=O)[nH]1 (stereo not given in full)	> 100	14	> 7	7	9	5	7	> 100	≥ 100
Cc1ccc(OP(=O)(OC[C@H]2O[C@@H](n3cc(C)c(=O)[nH]c3=O)C[C@@H]2N=[N+]=[N-])Oc2ccccc2)cn1 (stereo not given in full)	> 100	0.09	> 1110	44.4	0.08	0.04	0.07	7	1.6
Nc1ncnc2c1ncn2[C@H]1CC[C@@H](COP(=O)(Oc2ccccc2)Oc2cccnc2)O1 (stereo not given in full)	> 100	23	> 4	88.8	30	7	16	42	50
O=c1ccn([C@H]2CC[C@@H](COP(=O)(Oc3ccccc3)Oc3ccncc3)O2)c(=O)[nH]1 (stereo not given in full)	> 100	3	> 33	26.8	4	2	2	60	38
Cc1cn([C@H]2C[C@H](N=[N+]=[N-])[C@@H](COP(=O)(Oc3ccc(Cl)cc3)Oc3cccnc3)O2)c(=O)[nH]c1=O (stereo not given in full)	≥ 100	0.03	> 3330	55	0.04	0.01	0.01	1.9	0.7
O=c1ccn([C@H]2CC[C@@H](COP(=O)(Oc3ccccc3)Oc3cccnc3)O2)c(=O)[nH]1 (stereo not given in full)	> 100	38	> 2	64.2	30	11	20	> 100	> 100
Cc1cn([C@H]2C[C@H](N=[N+]=[N-])[C@@H](COP(=O)(Oc3ccccc3)Oc3cccnc3)O2)c(=O)[nH]c1=O (stereo not given in full)	> 100	0.05	> 2000	50.2	0.04	0.02	0.03	2.3	0.5
Cc1cn([C@H]2C[C@H](N=[N+]=[N-])[C@@H](CO)O2)c(=O)[nH]c1=O [ZIDOVUDINE]	60	–	> 6000	–	0.01	0.01	0.01	0.6	0.1
